Assay outcomes from PubChem BioAssay.
MrgX1 allo act = positive allosteric modulators of MrgX1, primary screen, HEK293 cells, Fluo-4 calcium flux. Mas-related G-protein coupled receptor member X1 (Homo sapiens), Q96LB2. FDSS; stronger effect = higher value. B-score at 10 µM. 310,000 compounds, 0.63% hits;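 active = plate-corrected calcium response at least 3 library SD above typical, normal starting fluorescence, not activating the receptor alone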;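 note: compound read alongside a low EC10 to EC30 dose of BAM8-22 agonist; peak minus trough fluorescence over baseline measured at the second addition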
Target sequence (Q96LB2 whole entry, looked up): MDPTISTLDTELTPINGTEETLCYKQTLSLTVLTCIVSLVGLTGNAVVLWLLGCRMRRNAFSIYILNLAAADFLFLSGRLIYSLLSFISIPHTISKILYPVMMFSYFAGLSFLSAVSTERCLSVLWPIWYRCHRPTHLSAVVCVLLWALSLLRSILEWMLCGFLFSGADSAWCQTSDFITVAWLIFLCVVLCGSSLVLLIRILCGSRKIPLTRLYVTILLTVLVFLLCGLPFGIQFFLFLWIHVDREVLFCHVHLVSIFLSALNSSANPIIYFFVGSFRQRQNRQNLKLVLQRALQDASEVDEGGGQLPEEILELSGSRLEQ
RGS4 pot = RGS4 potentiators or activators, primary screen, cell-based, HEK293 M3R inducible RGS4, calcium flux; carbachol calcium flux Fluo4; stronger effect = lower value; B-score at 10 µM; 310,000 compounds, 0.92% hits; AID 463111, 2010;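 active = B-score of the integrated calcium signal more than 4 SD below the library mean, with starting fluorescence not abnormally high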;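 note: negative B-score means reduced calcium response which marks RGS4 activation or potentiation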
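Test system: HEK293 cells with stable M3R and inducible RGS4; also added: carbachol at ECmax as muscarinic agonist stimulus; schedule: dye loading 30 min 37 °C, buffer rest 30 min RT; technique: kinetic calcium fluorescence imaging with Fluo4-AM dye, 2 µM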
MrgX1 antag = antagonists of human MrgX1 receptor, primary screen, HEK293 cells, Fluo-4 calcium flux; 310,000 compounds, 1.3% hits; B-score at 10 µM; Mas-related G-protein coupled receptor member X1 (Homo sapiens), Q96LB2; BAM8-22 antagonism; stronger effect = lower value; AID 588676, 2011;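 active = calcium-response B-score plate-corrected more than 3 library SD below zero, starting fluorescence within 5 deviations, no agonist response on first addition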;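 note: peak minus trough fluorescence over baseline after final BAM8-22 challenge near maximal dose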
MrgX1 agonist = agonists of human MrgX1 receptor, primary screen, HEK293 cells, Fluo-4 calcium flux; Fluo-4 calcium fluorescence, agonist mode; stronger effect = higher value; B-score at 10 µM; 310,000 compounds, 0.44% hits; AID 588627, 2011;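 active = calcium response B-score plate-corrected fluorescence ratio at least 3 library SD, with starting fluorescence B-score inside 5 SD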
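Material: MrgX1-expressing HEK293 cells; input: 15,000 cells per well; doses: test compound given as first of three sequential additions; schedule: overnight plating before 1 h dye loading; technique: Fluo-4 NW calcium-flux fluorescence, kinetic read; evaluation: baseline-normalised fluorescence change ratio, B-scored; control set: plate-wise positive and negative controls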
RGS4 block = RGS4 inhibitors, primary screen, cell-based, HEK293 M3R inducible RGS4, calcium flux | Fluo-4 calcium flux; stronger effect = higher value; triggered by carbachol at its EC20 | 310,000 compounds, 0.45% hits | B-score at 10 µM | AID 463165, 2010 | Regulator of G-protein signaling 4 (Homo sapiens), P49798;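 active = B-score, a plate-corrected calcium signal, over three deviations above library mean, with baseline fluorescence within five deviations of library mean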;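 note: RGS4 expression induced by doxycycline in cells with stable M3 receptor; B-score is computed from the integrated fluorescence ratio over baseline after carbachol; higher B-score means a larger calcium signal and so more RGS4 inhibition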
Target sequence (P49798 whole entry, looked up): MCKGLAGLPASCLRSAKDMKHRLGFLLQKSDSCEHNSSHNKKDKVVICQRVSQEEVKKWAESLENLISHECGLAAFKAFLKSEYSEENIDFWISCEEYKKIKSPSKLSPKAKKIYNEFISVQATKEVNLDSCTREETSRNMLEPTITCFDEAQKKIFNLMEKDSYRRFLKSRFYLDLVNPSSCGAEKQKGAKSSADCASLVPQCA
RGS4 inh valid = enhanced carbachol calcium response, M3R/RGS4 cells, RGS4 inhibitor project, cell-based, validation screen, HEK293 M3R/RGS4, calcium flux | shares compounds with RGS4 block | carbachol calcium Fluo-4 fluorescence; carbachol added at its EC20; 0 = buffer wells, 100 = carbachol control | calcium response, % at 10 µM | 1,700 compounds, 65% hits | AID 492999, 2010;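 active = duplicate-averaged calcium response above the buffer-only control mean plus 5 SD of those controls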;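 note: integrated fluorescence ratio F max minus min over baseline F0; higher response in RGS4-induced cells means RGS4 inhibition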
RGS4 uninduced = carbachol calcium response in non-induced M3R cells, confirmation, counter-screen for RGS4 inhibitor project, cell-based, HEK293 M3R | shares compounds with RGS4 block | carbachol calcium Fluo-4; submaximal (EC20) carbachol stimulus; buffer wells 0%, carbachol control wells 100% | activity (percent), % at 10 µM | 1,900 compounds, 20% hits; call rule not given here;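 note: RGS4 induction absent so cells express M3R without RGS4; higher means more calcium signal and flags a non-specific hit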
RGS4 inh ctr2 = second RGS4 inhibitor counter-screen in uninduced cells lacking carbachol | shares compounds with RGS4 block | HEK293 M3R/RGS4 non-induced, Fluo-4 calcium, no carbachol; normalised: buffer wells 0%, carbachol wells 100% | calcium response (agonist-mode artifact), % at 10 µM | 1,900 compounds, 22% hits | AID 493001;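 active = duplicate-averaged calcium rise in uninduced cells above buffer wells' mean plus 5 SD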
Active calls of the source: *. Shown are actives, neighbours in structure and some others; about 3.5% of the full set was active somewhere.

CC1CCN(c2nc(-c3ccco3)c3c(c2C#N)CC(C)(C)OC3)CC1 was read as MrgX1 allo act inactive, RGS4 pot inactive, MrgX1 antag inactive, MrgX1 agonist inactive, RGS4 block inactive, RGS4 inh valid inactive, RGS4 uninduced inactive and RGS4 inh ctr2 15%*.
`Cc1ccccc1C(=O)NNC(=O)C1CCN(c2ncccn2)CC1` gave MrgX1 allo act inactive, RGS4 pot inactive, MrgX1 antag inactive, MrgX1 agonist inactive and RGS4 block inactive.
For COc1ccc(Nc2nc(N)nc(CSc3nnc(C)s3)n2)cc1 the results were MrgX1 allo act inactive, RGS4 pot inactive, MrgX1 antag inactive, MrgX1 agonist inactive, RGS4 block inactive, RGS4 inh valid inactive, RGS4 uninduced inactive and RGS4 inh ctr2 inactive.
Screening O=C1NC(=Nc2ccccc2Cl)S/C1=C\c1cc([N+](=O)[O-])ccc1O returned MrgX1 allo act inactive, RGS4 pot inactive, MrgX1 antag inactive, MrgX1 agonist inactive and RGS4 block inactive.
`O=C(COC(=O)c1ccco1)Nc1nc2ccc([N+](=O)[O-])cc2s1` gave MrgX1 allo act inactive, RGS4 pot inactive, MrgX1 antag inactive, MrgX1 agonist inactive and RGS4 block inactive.
Screening COc1ccc(CNC(=O)N2CCN(c3ccccc3)CC2)cc1 returned MrgX1 allo act inactive, RGS4 pot inactive, MrgX1 antag inactive, MrgX1 agonist inactive and RGS4 block inactive.
CC(C)CN(C(=O)c1ccco1)c1nc2ccccc2s1 was read as MrgX1 allo act inactive, RGS4 pot inactive, MrgX1 antag inactive, MrgX1 agonist inactive and RGS4 block inactive.
`OCCNc1nc(Nc2ccccc2O)nc(N2CCCC2)n1` gave MrgX1 allo act inactive, RGS4 pot inactive, MrgX1 antag inactive, MrgX1 agonist inactive and RGS4 block inactive.
`Cc1cccc(N2C(=O)/C(=C/c3cccnc3)SC2=S)c1` gave MrgX1 allo act inactive, RGS4 pot inactive, MrgX1 antag inactive, MrgX1 agonist inactive, RGS4 block 4.9*, RGS4 inh valid 19%*, RGS4 uninduced 42%* and RGS4 inh ctr2 inactive.
For COCCNC(=S)N(CCCN(C)C)Cc1cc2cc3c(cc2[nH]c1=O)OCCO3 the results were MrgX1 allo act inactive, RGS4 pot inactive, MrgX1 antag inactive, MrgX1 agonist inactive, RGS4 block inactive, RGS4 inh valid inactive, RGS4 uninduced inactive and RGS4 inh ctr2 inactive.
`Cc1ccc2[nH]c3c(c2c1)CN(C(=O)CN1c2ccc(F)cc2CCC1C)CC3` (stereo unspecified) gave MrgX1 allo act inactive, RGS4 pot inactive, MrgX1 antag inactive, MrgX1 agonist inactive, RGS4 block 9*, RGS4 inh valid 23%*, RGS4 uninduced inactive and RGS4 inh ctr2 inactive.
For COc1ccccc1CNC(=O)CC12CC3CC(CC(Br)(C3)C1)C2 the results were MrgX1 allo act inactive, RGS4 pot inactive, MrgX1 antag inactive, MrgX1 agonist inactive and RGS4 block inactive.
CCN(CC(=O)Nc1c(F)cccc1F)C(=O)c1ccc(N2CCCC2=O)cc1 was read as MrgX1 allo act inactive, RGS4 pot inactive, MrgX1 antag inactive, MrgX1 agonist inactive and RGS4 block inactive.
Screening COc1ccc(/C=C2\SC(=O)N(CC(=O)NC3CCS(=O)(=O)C3)C2=O)cc1 (stereo unspecified) returned MrgX1 allo act inactive, RGS4 pot inactive, MrgX1 antag inactive, MrgX1 agonist inactive and RGS4 block inactive.
Screening CN(c1ccccc1)c1nc(N)c([N+](=O)[O-])c(NCCO)n1 returned MrgX1 allo act inactive, RGS4 pot inactive, MrgX1 antag inactive, MrgX1 agonist inactive and RGS4 block inactive.
`Cc1ccccc1C(C(=O)NC1CCCC1)N(C(=O)CNC(=O)c1ccco1)c1cccnc1` (stereo unspecified) gave MrgX1 allo act inactive, RGS4 pot inactive, MrgX1 antag inactive, MrgX1 agonist inactive and RGS4 block inactive.
For N#CC(c1nc2ccccc2nc1OCCO)S(=O)(=O)c1ccccc1 (stereo unspecified) the results were MrgX1 allo act inactive, RGS4 pot inactive, MrgX1 antag inactive, MrgX1 agonist inactive and RGS4 block inactive.
Screening CCC(NC(=O)CCc1nnc(-c2cc(C)on2)o1)C12CC3CC(CC(C3)C1)C2 (stereo unspecified) returned MrgX1 allo act inactive, RGS4 pot inactive, MrgX1 antag inactive, MrgX1 agonist inactive and RGS4 block inactive.
For COC(=O)c1ccc(NC(=S)Nc2ccc3ccccc3c2)cc1 the results were MrgX1 allo act inactive, RGS4 pot inactive, MrgX1 antag inactive, MrgX1 agonist inactive, RGS4 block 7.8*, RGS4 inh valid inactive, RGS4 uninduced inactive and RGS4 inh ctr2 inactive.
For CN1C/C(=C/c2ccsc2)C(=O)/C(=C/c2ccsc2)C1 the results were MrgX1 allo act inactive, RGS4 pot inactive, MrgX1 antag inactive, MrgX1 agonist inactive, RGS4 block 6.8*, RGS4 inh valid 9.5%*, RGS4 uninduced inactive and RGS4 inh ctr2 inactive.
Cc1ccc(C)c(-c2cc(C(=O)Nc3sc(C)c(C)c3C(N)=O)c3ccccc3n2)c1 was read as MrgX1 allo act inactive, RGS4 pot inactive, MrgX1 antag inactive, MrgX1 agonist inactive, RGS4 block inactive, RGS4 uninduced inactive and RGS4 inh ctr2 7.0%*.
`O=C(N/N=C/c1ccncc1)c1ccc(COc2cccc3cccnc23)cc1` gave MrgX1 allo act inactive, RGS4 pot inactive, MrgX1 antag inactive, MrgX1 agonist inactive and RGS4 block inactive.
